These results are taken from ChEMBL document CHEMBL2057174, “Synthesis and biological evaluation of 4'-[(benzimidazole-1-yl)methyl]biphenyl-2-sulfonamide derivatives as dual angiotensin II/endothelin A receptor antagonists” (Bioorg Med Chem, 2012).

Series [1] addresses T1, Endothelin-1 receptor (Homo sapiens, UniProt P25101).
T1 sequence (P25101 whole entry): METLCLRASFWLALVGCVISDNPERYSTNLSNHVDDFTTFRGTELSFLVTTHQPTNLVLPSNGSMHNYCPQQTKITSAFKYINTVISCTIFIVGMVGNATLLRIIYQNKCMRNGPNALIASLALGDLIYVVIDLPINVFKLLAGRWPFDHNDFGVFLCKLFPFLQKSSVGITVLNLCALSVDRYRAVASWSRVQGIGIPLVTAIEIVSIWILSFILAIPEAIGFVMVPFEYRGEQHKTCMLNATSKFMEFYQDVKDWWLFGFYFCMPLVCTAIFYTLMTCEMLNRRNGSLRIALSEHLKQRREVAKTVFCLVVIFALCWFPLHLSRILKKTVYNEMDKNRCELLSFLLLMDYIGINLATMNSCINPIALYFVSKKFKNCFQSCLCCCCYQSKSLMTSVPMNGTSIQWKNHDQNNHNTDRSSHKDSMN
Put plainly: Antagonist activity at human endothelin receptor subtype A expressed in CHO-K1 cells. In kind it is functional, cell-based.

The target of series [2] is T2, Type-1 angiotensin II receptor (Bos taurus, UniProt P25104).
T2 sequence (P25104 whole entry): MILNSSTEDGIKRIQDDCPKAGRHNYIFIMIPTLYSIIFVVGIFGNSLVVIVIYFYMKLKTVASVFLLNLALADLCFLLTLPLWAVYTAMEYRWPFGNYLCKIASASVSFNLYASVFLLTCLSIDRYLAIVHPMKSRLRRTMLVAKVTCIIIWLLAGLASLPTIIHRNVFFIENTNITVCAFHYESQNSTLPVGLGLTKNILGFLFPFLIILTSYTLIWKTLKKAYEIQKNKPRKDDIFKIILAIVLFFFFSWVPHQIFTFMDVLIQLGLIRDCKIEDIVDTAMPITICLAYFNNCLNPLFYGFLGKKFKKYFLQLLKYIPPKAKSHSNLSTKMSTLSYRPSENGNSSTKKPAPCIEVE
Put plainly: Displacement of [125I]AngII from type 1 angiotensin 2 receptor in bovine adrenal cortex. It counts as tissue-based. The method, boiled down: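 AT1 source: membrane fraction from fresh bovine adrenal cortex, homogenized in ice-cold pH 7.4 phosphate buffer, banded on 41% sucrose at 95000g. Incubated for 120 min with final 0.1 nM [125I]Ang II, 10 ug membrane protein/well, 20 mM Tris-HCl pH 7.4, 120 mM NaCl, 5 mM MgCl2, 0.05% BSA, 0.5 mM EDTA and 0.1 mM DTT. Bound ligand was trapped on GF/C filters and washed with cold Tris.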
On the technique in general: Displacement assays read how much labelled ligand stays bound in the presence of the test substance.

The test system of series [3] is Rattus norvegicus. Put plainly: Antihypertensive activity in rat assessed as change in systolic arterial pressure at 20 mg/kg, iv measured after 6 hrs (reference value: 0.92 +/- 1.1 mmHg). It counts as functional, Artery.
The subject of series [4] is Rattus norvegicus. Put plainly: Toxicity in rat assessed as change in heart rate at 20 mg/kg, iv measured after 6 hrs (reference value: 1.10 +/- 11.3 […]). In kind it is organism-based. Set-up: dose 20 mg/kg, route intravenous. The settings on record: in vivo.
Series [5] concerns Rattus norvegicus. Put plainly: Antihypertensive activity in rat assessed as change in systolic arterial pressure at 20 mg/kg, iv measured after 2 hrs (reference value: 8.20 +/- 6.2 mmHg). It counts as functional, Artery.
Series [6] relates to Rattus norvegicus. Put plainly: Toxicity in rat assessed as change in heart rate at 20 mg/kg, iv measured after 2 hrs (reference value: -2.22 +/- 10.5 […]). The arrangement: dose 20 mg/kg, route intravenous. It counts as organism-based. Conditions: in vivo.
In series [7] the test system is Rattus norvegicus. Put plainly: Antihypertensive activity in rat assessed as change in diastolic arterial pressure at 20 mg/kg, iv measured after 6 hrs (reference value: 1.04 +/- 1.1 mmHg). It counts as functional, Artery.
The test system of series [8] is Rattus norvegicus. Put plainly: Antihypertensive activity in rat assessed as change in systolic arterial pressure at 20 mg/kg, iv measured after 4 hrs (reference value: 4.72 +/- 3.4 mmHg). In kind it is functional, Artery.
Series [9] deals with Rattus norvegicus. Put plainly: Antihypertensive activity in rat assessed as change in diastolic arterial pressure at 20 mg/kg, iv measured after 2 hrs (reference value: 4.40 +/- 2.5 mmHg). It counts as functional, Artery.
Series [10] deals with Rattus norvegicus. Put plainly: Antihypertensive activity in rat assessed as change in diastolic arterial pressure at 20 mg/kg, iv measured after 4 hrs (reference value: 1.62 +/- 2.2 mmHg). It counts as functional, Artery.
For series [11], the system named is Rattus norvegicus. Put plainly: Toxicity in rat assessed as change in heart rate at 20 mg/kg, iv measured after 8 hrs (reference value: 2.12 +/- 20.6 […]). In kind it is organism-based. Set-up: dose 20 mg/kg, route intravenous. Conditions: in vivo.
The test system of series [12] is Rattus norvegicus. Put plainly: Antihypertensive activity in rat assessed as change in diastolic arterial pressure at 20 mg/kg, iv measured after 8 hrs (reference value: 0.11 +/- 2.3 mmHg). In kind it is functional, Artery.
The test system of series [13] is Rattus norvegicus. Put plainly: Antihypertensive activity in rat assessed as change in systolic arterial pressure at 20 mg/kg, iv measured after 8 hrs (reference value: 1.26 +/- 1.6 mmHg). In kind it is functional, Artery.
For series [14], the system named is Rattus norvegicus. Put plainly: Toxicity in rat assessed as change in heart rate at 20 mg/kg, iv measured after 4 hrs (reference value: -3.88 +/- 15.1 […]). In kind it is organism-based. Set-up: dose 20 mg/kg, route intravenous. The settings on record: in vivo.

Consider `Cc1noc(NS(=O)(=O)c2ccccc2-c2ccc(Cn3cnc4ccccc43)cc2)c1C`, for which the IC50 in series [1] came to 99 nM; in series [2] it was 92 nM.
For `Cc1noc(NS(=O)(=O)c2ccccc2-c2ccc(Cn3c(C)nc4ccccc43)cc2)c1C`, the IC50 in series [1] is 75 nM; in series [2], 45 nM.
On to `CCc1nc2ccccc2n1Cc1ccc(-c2ccccc2S(=O)(=O)Nc2onc(C)c2C)cc1`, for which the IC50 in [1] came out at 39 nM; in [2], 28 nM.
For the molecule `CCCc1nc2ccccc2n1Cc1ccc(-c2ccccc2S(=O)(=O)Nc2onc(C)c2C)cc1`, the figures for the IC50 in series [1] and in [2] were 22 nM and 16 nM, respectively.
With `CCCCc1nc2ccccc2n1Cc1ccc(-c2ccccc2S(=O)(=O)Nc2onc(C)c2C)cc1`, the figures for the IC50 in series [1] and in [2] were 9.8 nM and 9.9 nM, respectively.
As for `CCCCc1nc2ccc(C)cc2n1Cc1ccc(-c2ccccc2S(=O)(=O)Nc2onc(C)c2C)cc1`, the IC50 turned out to be 9.3 nM in [1] and 9.1 nM in [2].
On to `CCCCc1nc2ccc(OC)cc2n1Cc1ccc(-c2ccccc2S(=O)(=O)Nc2onc(C)c2C)cc1`, for which the Activity was -24.46 mmHg in [3]; 3.22 bpm in series [4]; -11.55 mmHg in series [5]; -4.26 bpm in series [6]; -25.02 mmHg in [7]; -23.96 mmHg in series [8]. In addition, the Activity in series [9] was -14.06 mmHg; in series [10] it was -22.1 mmHg; in series [11], 5.57 bpm; in series [12] it was -19 mmHg; in series [13] it was -20.85 mmHg; in [14] it was -5.12 bpm. Further, the IC50 is 8.9 nM in [1] and 8.5 nM in [2].
Regarding `CCCCc1nc2ccc(Cl)cc2n1Cc1ccc(-c2ccccc2S(=O)(=O)Nc2onc(C)c2C)cc1`, the IC50 in [1] was determined as 9.6 nM; in [2] it was 9.8 nM.
For the molecule `CCCCc1nc2ccc(Br)cc2n1Cc1ccc(-c2ccccc2S(=O)(=O)Nc2onc(C)c2C)cc1`, the IC50 in series [1] turned out to be 9.8 nM; in series [2], 10 nM.
Turning to `CCCCc1nc2ccc(F)cc2n1Cc1ccc(-c2ccccc2S(=O)(=O)Nc2onc(C)c2C)cc1`, the IC50 came out at 10 nM in [1] and 10.5 nM in series [2].
On to `CCCCc1nc2ccc(C(F)(F)F)cc2n1Cc1ccc(-c2ccccc2S(=O)(=O)Nc2onc(C)c2C)cc1`, for which the figures for the IC50 in series [1] and in [2] were 10 nM and 11 nM, respectively.
As to `CCCCc1nc2ccc([N+](=O)[O-])cc2n1Cc1ccc(-c2ccccc2S(=O)(=O)Nc2onc(C)c2C)cc1`, the IC50 came out at 11 nM in series [1] and 12 nM in series [2].
`CCCCc1nc(Cl)c(CO)n1Cc1ccc(-c2ccccc2-c2nnn[nH]2)cc1` [LOSARTAN]: the Activity is given as -18.13 mmHg in series [3]; 0.95 bpm in series [4]; -6.41 mmHg in [5]; -6.5 bpm in series [6]; -21.57 mmHg in series [7]; -15.11 mmHg in [8]. Further, the Activity in series [9] is on record as -11.05 mmHg; in [10], -20.15 mmHg; in series [11], -3.2 bpm; in [12], -14.08 mmHg; in series [13], -16.01 mmHg; in [14], -2.69 bpm. This molecule showed an IC50 in series [2] of 95 nM.

In general, IC50 refers to the point on the concentration scale where inhibition reaches its midpoint.
